Activity calls are given as the source filed them. The calls are words filed in the database; no cut-off is given here.
Key:
MCF-10A = assay: Cytotoxicity against human MCF-10A cells after 48 hrs by MTT assay; assay type: cell-based
In short: (§1)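 MTT viability read after 48 h exposure of three breast cancer lines and non-tumorigenic MCF-10A breast cells; IC50 reported as mean ± SD from at least three independent experiments. Butyl-TPP and tamoxifen run alongside as references. Sulforhodamine B assay used as a cross-check.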

MCF7 = assay: Cytotoxicity against human MCF7 cells after 48 hrs by MTT assay; assay type: functional, cell-based; settings: MCF7, 48 h; in short: as §1
[1] = Drug uptake in human MDA-MB-231 cells assessed as blue fluorescence after 2 hrs by flow cytometric analysis; assay type: ADME, cell-based; settings: mda-mb-231, 2 h, dose 1-16 µM
In short: (§2)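 Uptake read from native blue fluorescence (λex ~420, λem ~475 nm) by flow cytometry as geometric mean intensity. Dose series read after 2 h. Time course run at 8 μM over several durations. Mean ± SD, n = 3.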

MDA-MB-231 [2] = assay: Induction of apoptosis in human MDA-MB-231 cells assessed as early apoptotic cells at 2 uM incubated for 48 hrs by Annexin V-FITC/PI staining based flow cytometric analysis (reference value: 2.08 %); assay type: functional
MDA-MB-231 [3] = assay: Induction of apoptosis in human MDA-MB-231 cells assessed as late apoptotic or necrotic cells at 2 uM incubated for 48 hrs by Annexin V-FITC/PI staining based flow cytometric analysis (reference value: 3.51 %); assay type: functional
MDA-MB-231 [4] = assay: Induction of apoptosis in human MDA-MB-231 cells assessed as early apoptotic cells at 4 uM incubated for 48 hrs by Annexin V-FITC/PI staining based flow cytometric analysis (reference value: 2.08 %); assay type: functional
MDA-MB-231 [5] = assay: Induction of apoptosis in human MDA-MB-231 cells assessed as late apoptotic or necrotic cells at 4 uM incubated for 48 hrs by Annexin V-FITC/PI staining based flow cytometric analysis (reference value: 3.51 %); assay type: functional
MDA-MB-231 [6] = assay: Induction of apoptosis in human MDA-MB-231 cells assessed as early apoptotic cells at 8 uM incubated for 48 hrs by Annexin V-FITC/PI staining based flow cytometric analysis (reference value: 2.08 %); assay type: functional
MDA-MB-231 [7] = assay: Induction of apoptosis in human MDA-MB-231 cells assessed as late apoptotic or necrotic cells at 8 uM incubated for 48 hrs by Annexin V-FITC/PI staining based flow cytometric analysis (reference value: 3.51 %); assay type: functional
MDA-MB-231 [8] = assay: Induction of mitochondrial membrane potential loss in human MDA-MB-231 cells assessed as TMRE low/caspase low cells at 8 uM after 24 hrs by TMRE staining based flow cytometric analysis (reference value: 98.21%); assay type: functional
MDA-MB-231 [9] = assay: Induction of mitochondrial membrane potential loss in human MDA-MB-231 cells assessed as TMRE low/caspase low cells at 4 uM after 24 hrs by TMRE staining based flow cytometric analysis (reference value: 98.21%); assay type: functional
MDA-MB-231 [10] = assay: Induction of mitochondrial membrane potential loss in human MDA-MB-231 cells assessed as TMRE low/caspase low cells at 2 uM after 24 hrs by TMRE staining based flow cytometric analysis (reference value: 98.21%); assay type: functional
MDA-MB-231 [11] = assay: Induction of mitochondrial membrane potential loss in human MDA-MB-231 cells assessed as TMRE high cells at 8 uM after 24 hrs by TMRE staining based flow cytometric analysis (reference value: 1.79%); assay type: functional
MDA-MB-231 [12] = assay: Induction of mitochondrial membrane potential loss in human MDA-MB-231 cells assessed as TMRE high cells at 4 uM after 24 hrs by TMRE staining based flow cytometric analysis (reference value: 1.79%); assay type: functional
MDA-MB-231 [13] = assay: Induction of mitochondrial membrane potential loss in human MDA-MB-231 cells assessed as TMRE high cells at 2 uM after 24 hrs by TMRE staining based flow cytometric analysis (reference value: 1.79%); assay type: functional
MDA-MB-231 [14] = assay: Down regulation of TrxR expression in human MDA-MB-231 cells incubated for 48 hrs by Western blot analysis; assay type: functional, cell-based; settings: dose 2-8 µM
In short: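 MDA-MB-231 cells exposed at 2, 4 and 8 μM for 48 h. TrxR2 protein detected by Western blot and quantified by gray-value scanning. Mean ± SD, n = 3.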

MDA-MB-231 [15] = assay: Inhibition of TrxR activity in human MDA-MB-231 cell mitochondrial extracts at 10 uM incubated for 4 hrs; settings: Mitochondria
In short: (§3)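 MDA-MB-231 cells treated with 10 μM compound for 4 h. Total-cell and mitochondrial extracts assayed for TrxR activity with a micro oxidized thioredoxin reductase kit. Mean ± SD, n = 3.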

MDA-MB-231 [16] = assay: Inhibition of TrxR activity in human MDA-MB-231 cells at 10 uM incubated for 4 hrs; assay type: cell-based; in short: as §3
MDA-MB-231 [17] = assay: Induction of mitochondrial membrane depolarization in human MDA-MB-231 cells at 2 to 8 uM preincubated with BSO for 24 hrs followed by compound addition by flow cytometric analysis; assay type: functional; settings: dose 2-8 µM
In short: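 MDA-MB-231 cells pretreated with 50 μM buthionine sulfoximine for 24 h to deplete GSH, then exposed to compound. Mitochondrial membrane potential determined by flow cytometry. Mean ± SD, n = 3.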

MDA-MB-231 [18] = assay: Induction of cell death in human MDA-MB-231 cells assessed as reduction in cell viability preincubated with CsA for 2 hrs followed by compound addition and measured after 48 hrs by MTT assay; assay type: functional, cell-based
In short: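 MDA-MB-231 cells pre-incubated 2 h with cyclosporin A (2 and 4 μM), then exposed to compound for 48 h. Viability read by MTT. Mean ± SD, n = 3.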

MDA-MB-231 [19] = assay: Induction of ROS generation in human MDA-MB-231 cells after 6 hrs by DCFH-DA staining based flow cytometric analysis; assay type: functional, cell-based
In short: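 MDA-MB-231 cells treated for 6 h, then intracellular ROS probed with DCFH-DA. Geometric mean fluorescence measured by flow cytometry. Mean ± SD, n = 3.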

MDA-MB-231 [20] = assay: Induction of mitochondrial membrane potential loss in human MDA-MB-231 cells after 24 hrs by TMRE staining based flow cytometric analysis; assay type: functional, cell-based; settings: dose 2-8 µM
[21] = Drug localization in mitochondria of human MDA-MB-231 cells at 1 uM incubated for 30 mins in presence of CCCP by MTDR staining based laser confocal microscopic analysis; assay type: ADME; settings: mda-mb-231, 0.5 h
[22] = Drug localization in mitochondria of human MDA-MB-231 cells at 1 uM incubated for 30 mins by MTDR staining based laser confocal microscopic analysis; assay type: ADME; settings: mda-mb-231, 0.5 h
[23] = Stability of compound in methanol-water after 3 days by HPLC-MS analysis; assay type: physicochemical; settings: 72 h; time 3 day
[24] = Drug uptake in human MDA-MB-231 cells assessed as blue fluorescence at 8 uM measured after 0.5 to 1.5 hrs by flow cytometric analysis; assay type: ADME, cell-based; settings: mda-mb-231, 8 µM, TDE = time-dependent effect, time 0.5-1.5 hrs; in short: as §2
SK-BR-3 = assay: Cytotoxicity against human SK-BR-3 cells after 48 hrs by MTT assay; assay type: functional, cell-based; settings: SK-BR-3, 48 h; in short: as §1
MDA-MB-231 [25] = assay: Cytotoxicity against human MDA-MB-231 cells after 48 hrs by MTT assay; assay type: functional, cell-based; settings: MDA-MB-231, 48 h; in short: as §1
MDA-MB-231 [26] = assay: Induction of cell death in human MDA-MB-231 cells assessed as reduction in cell viability at 2 to 8 uM preincubated with BSO for 24 hrs followed by compound addition and measured after 24 hrs MTT assay; assay type: functional; settings: dose 2-8 µM
In short: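 MDA-MB-231 cells pretreated with buthionine sulfoximine (50 μM, 24 h) to deplete GSH, then exposed to test compound for a further 24 h. Viability read by MTT. Means ± SD, n = 3.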

With `CC/C(=C(\c1ccccc1)c1ccc(OCCN(C)C)cc1)c1ccccc1` [TAMOXIFEN] the IC50 (MCF-10A) was over 50 µM and the IC50 (MCF7) was 15.2 µM.

For `CCN(CC)c1ccc2cc(C(=O)NCCCC[P+](c3ccccc3)(c3ccccc3)c3ccccc3)c(=O)oc2c1`, the Drug uptake [1] was “Dose-dependent effect”, the Activity (MDA-MB-231 [2]) was 1.2% and the Activity (MDA-MB-231 [3]) was 14.69%. For the same molecule, the Activity (MDA-MB-231 [4]) was 6.47%, the Activity (MDA-MB-231 [5]) was 24.09% and the Activity (MDA-MB-231 [6]) was 1.89%. It also gave an Activity (MDA-MB-231 [7]) of 65.07%, an Activity (MDA-MB-231 [8]) of 60.63% and an Activity (MDA-MB-231 [9]) of 70.55%. For the same molecule, the Activity (MDA-MB-231 [10]) was 78.96%, the Activity (MDA-MB-231 [11]) was 39.37% and the Activity (MDA-MB-231 [12]) was 29.45%. The Activity (MDA-MB-231 [13]) was 21.04%, the Activity (MDA-MB-231 [14]) was “Active” and the inhibition (MDA-MB-231 [15]) was “Active”. For the same molecule, the inhibition (MDA-MB-231 [16]) was “Active”, the Activity (MDA-MB-231 [17]) was 13% and the Activity (MDA-MB-231 [18]) was “inactive”. For the same molecule, the Activity (MDA-MB-231 [19]) was “Dose-dependent effect”, the Activity (MDA-MB-231 [20]) was “Dose-dependent effect” and the Drug uptake [21] was “Not Active”. For the same molecule, the Drug uptake [22] was “Active”, the Stabilty [23] was “Stable” and the Drug uptake [24] was “Tde”. It also gave an IC50 (MCF-10A) of 45.3 µM, an IC50 (SK-BR-3) of 3.46 µM and an IC50 (MDA-MB-231 [25]) of 3.03 µM. It also gave an IC50 (MCF7) of 3.26 µM and an Activity (MDA-MB-231 [26]) of 50%.

Molecule `CCN(Cc1ccccc1)c1ccc2cc(C(=O)NCCCC[P+](c3ccccc3)(c3ccccc3)c3ccccc3)c(=O)oc2c1` has an IC50 (MCF-10A) of 15.1 µM, an IC50 (SK-BR-3) of 2.73 µM and an IC50 (MDA-MB-231 [25]) of 3.73 µM. For the same molecule, the IC50 (MCF7) was 4.9 µM.

For `CCCCNC(=O)c1cc2ccc(N(CC)CC)cc2oc1=O`, the IC50 (MCF-10A) was over 100 µM, the IC50 (SK-BR-3) was over 100 µM and the IC50 (MDA-MB-231 [25]) was over 100 µM. The IC50 (MCF7) was over 100 µM.

With `CCN(CC)c1ccc2cc(C(=O)OCCCC[P+](c3ccccc3)(c3ccccc3)c3ccccc3)c(=O)oc2c1` the Drug uptake [1] was “Dose-dependent effect”, the Stabilty [23] was “Unstable” and the Drug uptake [24] was “Tde”. It also gave an IC50 (MCF-10A) of 83.7 µM, an IC50 (SK-BR-3) of 30.9 µM and an IC50 (MDA-MB-231 [25]) of 29.4 µM. For the same molecule, the IC50 (MCF7) was 27.8 µM.

For `CCCC[P+](c1ccccc1)(c1ccccc1)c1ccccc1`, the IC50 (MCF-10A) was over 100 µM, the IC50 (SK-BR-3) was over 100 µM and the IC50 (MDA-MB-231 [25]) was over 100 µM. The IC50 (MCF7) was 57.4 µM.
